Experimental data published in ChEMBL document CHEMBL3046736, “Kinetic studies of novel inhibitors of endomorphin degrading enzymes” (Med Chem Res, 2012).
Residues, ends and D or L forms follow the SMILES beside them.

Tests used:
[1] = target: T1, Aminopeptidase N (Homo sapiens, UniProt P15144); assay: Inhibition of APM (unknown origin) assessed as inhibition of endomorphin-2 degradation after 30 min
[2] = target: T1, Aminopeptidase N; assay: Inhibition of APM (unknown origin) assessed as inhibition of endomorphin-1 degradation after 30 min
[3] = target: T1, Aminopeptidase N
[4] = target: T1, Aminopeptidase N; remark: listed apart in the source
[5] = target: T2, Dipeptidyl peptidase 4 (Homo sapiens, UniProt P27487); assay: Inhibition of DPP-4 (unknown origin) assessed as inhibition of endomorphin-1 degradation after 30 min
Procedure, shortened: (§1)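 Purified commercial DPP IV (0.002 mg protein/ml) incubated with endomorphin and inhibitor, each from 1 mM solutions in 50 mM Tris–HCl pH 7.4, at 37°C for 0, 7.5, 15, 22.5 and 30 min. Stopped on ice with 1 M HCl, centrifuged. Rate constant k from linear regression of ln(A/A0) of peptide peak area versus time; t1/2 = ln2/k. Three independent experiments in duplicate.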

[6] = target: T2, Dipeptidyl peptidase 4; assay: Inhibition of DPP-4 (unknown origin) assessed as inhibition of endomorphin-2 degradation after 30 min; procedure, shortened: as §1
[7] = target: T2, Dipeptidyl peptidase 4; assay: Inhibition of DPP-4 (unknown origin) assessed as half-life of endomorphin-1 after 30 min by RP-HPLC analysis (reference value: […] +/- 0.52 min)
Target sequence in this assay (P27487 whole entry, looked up): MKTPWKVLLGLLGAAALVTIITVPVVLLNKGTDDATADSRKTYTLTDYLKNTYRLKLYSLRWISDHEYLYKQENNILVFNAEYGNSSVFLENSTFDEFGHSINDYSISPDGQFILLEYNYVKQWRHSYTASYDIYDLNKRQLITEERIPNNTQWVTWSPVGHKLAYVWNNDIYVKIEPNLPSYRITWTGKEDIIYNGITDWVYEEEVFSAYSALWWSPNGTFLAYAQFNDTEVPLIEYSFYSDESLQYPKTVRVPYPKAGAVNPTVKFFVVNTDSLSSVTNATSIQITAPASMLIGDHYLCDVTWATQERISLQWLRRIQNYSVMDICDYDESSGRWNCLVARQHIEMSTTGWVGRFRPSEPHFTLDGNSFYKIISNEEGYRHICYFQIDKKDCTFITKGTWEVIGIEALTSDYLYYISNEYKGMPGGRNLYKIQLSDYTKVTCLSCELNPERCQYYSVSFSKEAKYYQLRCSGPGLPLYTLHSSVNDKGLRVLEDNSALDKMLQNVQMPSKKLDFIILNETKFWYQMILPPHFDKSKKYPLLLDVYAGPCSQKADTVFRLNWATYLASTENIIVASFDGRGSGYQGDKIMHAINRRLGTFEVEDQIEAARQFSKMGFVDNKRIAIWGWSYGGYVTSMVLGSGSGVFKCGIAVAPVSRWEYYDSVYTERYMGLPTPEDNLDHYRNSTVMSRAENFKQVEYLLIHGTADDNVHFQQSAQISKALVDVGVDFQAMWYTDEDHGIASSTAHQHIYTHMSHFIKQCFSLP

[8] = target: T2, Dipeptidyl peptidase 4; assay: Inhibition of DPP-4 (unknown origin) assessed as half-life of endomorphin-2 after 30 min by RP-HPLC analysis (reference value: […] +/- 0.64 min)
Target sequence in this assay (P27487 whole entry, looked up): as above

T1 sequence (P15144 whole entry): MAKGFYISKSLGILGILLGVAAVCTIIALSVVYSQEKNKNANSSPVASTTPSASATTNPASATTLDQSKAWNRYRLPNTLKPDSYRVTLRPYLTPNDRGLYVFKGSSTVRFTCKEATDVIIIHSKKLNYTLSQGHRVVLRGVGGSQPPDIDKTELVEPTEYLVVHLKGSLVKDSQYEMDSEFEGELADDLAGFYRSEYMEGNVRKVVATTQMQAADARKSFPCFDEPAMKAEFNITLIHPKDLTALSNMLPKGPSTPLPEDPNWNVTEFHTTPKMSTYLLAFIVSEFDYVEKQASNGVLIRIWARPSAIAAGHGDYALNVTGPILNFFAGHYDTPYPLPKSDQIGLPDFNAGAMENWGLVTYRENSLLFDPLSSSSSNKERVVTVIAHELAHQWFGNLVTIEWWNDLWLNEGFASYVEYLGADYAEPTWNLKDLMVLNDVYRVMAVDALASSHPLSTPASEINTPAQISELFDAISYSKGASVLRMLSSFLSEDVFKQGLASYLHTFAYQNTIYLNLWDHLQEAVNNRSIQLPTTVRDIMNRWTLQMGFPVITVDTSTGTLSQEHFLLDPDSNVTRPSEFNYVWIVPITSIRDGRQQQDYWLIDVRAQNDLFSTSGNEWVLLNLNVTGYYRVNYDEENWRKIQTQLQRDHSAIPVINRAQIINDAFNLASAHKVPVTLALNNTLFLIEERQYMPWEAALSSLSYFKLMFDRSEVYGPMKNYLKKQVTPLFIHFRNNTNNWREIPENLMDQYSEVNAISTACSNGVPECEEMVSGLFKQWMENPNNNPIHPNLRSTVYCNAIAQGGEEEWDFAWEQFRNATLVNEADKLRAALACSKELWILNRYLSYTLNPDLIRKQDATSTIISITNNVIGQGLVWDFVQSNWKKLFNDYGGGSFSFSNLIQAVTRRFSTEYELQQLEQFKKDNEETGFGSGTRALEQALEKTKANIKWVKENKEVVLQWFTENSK

SMILES	Ki [1] [µM]	Ki [2] [µM]	T1/2 [3] [min]	T1/2 [4] [min]	Ki [5] [µM]	inhibition [5] [%]	Ki [6] [µM]	inhibition [6] [%]	T1/2 [7] [min]	T1/2 [8] [min]
CCCCC[C@H](CC(=O)NO)C(=O)N[C@H](C(=O)N1CCC[C@H]1CO)C(C)C [ACTINONIN]	300	390	46.3	36.8	–	–	–	–	–	–
C[C@H](NC(=O)[C@@H]1CCCN1C(=O)[C@@H](N)Cc1ccc(O)cc1)C(N)=O (H-Tyr-Pro-Ala-NH2)	–	–	–	–	420	26.7	170	44.8	22.9	19.8
C[C@H](NC(=O)[C@@H]1CCCN1C(=O)[C@@H](N)Cc1ccc(O)cc1)C(=O)O (H-Tyr-Pro-Ala-OH)	–	–	–	–	–	–	–	–	27.5	27.4
CC[C@H](C)[C@H](N)C(=O)N1CCC[C@H]1C(=O)N[C@H](C(=O)O)[C@@H](C)CC	–	–	–	–	–	–	–	–	530	383
